From PubChem BioAssay
Active and inactive are the calls of the source.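 The calls were made as follows, unless noted: active = fluorescence slope higher than the sample average by over 3 SD (cut at about -0.22 in these data, passing the limit was not always enough); inactive = the rest.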

Key:
[1] = inhibitors of TNFa-induced NFkB p65 translocation, primary screen, imaging, HUVEC, MLSMR starter and 10KST1 sets (AID 438;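 active = inhibition above 20% together with a positive visual image hit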;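 also: compound added about 3h40 before a 20 min TNFalpha stimulation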;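 as to inhibition: signal is the nuclear over cytoplasmic p65 intensity ratio per well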); conditions: HUVEC TNFa-induced p65 nuclear translocation; cell count: measured here: nuclei count (cytotoxicity indicator), at 2.08 µM; inhibition: at 2 µM, stronger effect = higher value, 0% TNFa-plus-vehicle, 100% no-TNFa wells
[2] = endothelial E-selectin expression blockers – imaging, HUVEC, immunofluorescence, MLSMR starter and 10KST1 sets, primary screen (AID 487;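 active = visually confirmed hit in the image check and inhibition above 20%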;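 as to inhibition: signal is fraction of cell area covered by stained E-selectin grains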;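 as to nuclei count: 100% = median nuclei count of all wells on the same plate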); conditions: HUVEC TNFalpha-induced E-selectin immunofluorescence imaging, at 2 µM; inhibition: stronger effect = higher value; nuclei count: measured here: cell number, toxicity
[3] = Primary imaging screen for DUSP6 inhibitors that restore phospho-Erk in transfected HeLa cells, chemical complementation (AID 609;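 active = compounds giving at least 50% inhibition in the cell-based MKP-3 phosphatase rescue imaging test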;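 as to inhibition: phospho-Erk level distribution per well compared with pooled transfected vehicle control wells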); conditions: HeLa MKP-3 transfected, phospho-Erk imaging KS statistic, at 10 µM, cells stimulated with TPA for 15 min
[4] = target: Dual specificity protein phosphatase 6 (Homo sapiens) (UniProt Q16828); assay: as above; conditions: HeLa MKP-3 transfected, phospho-Erk imaging KS statistic; at 10 µM; stronger effect = higher value; cells stimulated with TPA for 15 min
[5] = target: Voltage-gated potassium channel subunit beta-2 (Rattus norvegicus) (UniProt P62483); assay: inhibitors of rat Kvbeta2 reductase activity – biochemical, NADPH fluorescence, primary screen (AID 622); conditions: recombinant KvBeta, 4-cyanobenzaldehyde reduction, at 10 µM, stronger effect = higher value;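 also: slope of raw intensity against log time taken from 70 to 1610 s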
[6] = target: Voltage-gated potassium channel subunit beta-2 (Rattus norvegicus) (UniProt P62483); assay: enhancers of rat Kvbeta2 NADPH turnover – biochemical, NADPH fluorescence, primary screen (AID 623;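 active = NADPH fluorescence slope more negative than the mean of all samples by about 3 SD, 99.7% confidence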;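 also: fluorescence intensity change per second fitted from 20 to 320 s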); conditions: Recombinant KvBeta, NADPH fluorescence decrease slope, 10 min; at 10 µM; stronger effect = lower value
[7] = target: Muscarinic acetylcholine receptor M4 (Homo sapiens) (UniProt P08173); assay: M4-linked GIRK flux change, two-sided – cell-based, HEK293 M4/GIRK, thallium flux, BTC-AM, M4 allosteric agonist project, primary screen (AID 625;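 active = fluorescence slope after compound addition differing from the mean of all tested samples at 99.7% confidence, mostly higher but some lower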;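 also: thallium influx through GIRK channels coupled to M4 in HEK293 cells with BTC-AM dye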); conditions: at 10 µM, actives lie on both sides
In short: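 Material: M4/GIRK1/GIRK2 stable HEK293 cell line. Medium: pH 7.3 thallium assay buffer. Dosing: single compound concentration, 10 µM final. Schedule: 1 h dye loading, 2 min kinetic read. Measured by: kinetic fluorescence with BTC-AM dye. Read-out: post-addition slope, 15–24 s, of baseline-normalized fluorescence. Benchmarks: carbachol and DMSO controls.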

[8] = inhibitors of larval lipid processing in zebrafish, primary screen, whole organism, PED6 fluorescence, gall bladder and intestine (AID 686;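 active = a full or partial loss of lipid-probe fluorescence in the fish gall bladder, intestine or both, judged by eye; inactive = no fluorescence loss, or compound toxic to the fish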;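 also: larvae 5 to 7 days old with five fish per well; signal comes from phospholipase A2 cleavage of quenched PED6 carried via bile; overnight exposure to compound and PED6 before scoring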); conditions: Zebrafish larvae PED6 lipid processing, fluorescence scoring; screened at 20 µM (by protocol)
In short: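 System: live zebrafish larvae aged 5-7 days, whole organism; measure: graded gall bladder and intestinal fluorescence inhibition per well; incubation: overnight exposure; reagent: ingested quenched lipid PED6 at 100 nM; signal: By-eye fluorescence microscopy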

[9] = loss of swimming-algae plug formation – whole organism, Chlamydomonas reinhardtii, WT vs cilia-less mutant, absorbance, 96-well, primary screen (AID 463189;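 active = inhibition at or above 50% relative to wild type and mutant plate controls; inactive = inhibition below 50%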;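 also: 0% = wild type cc124 cells in DMSO and 100% = ciliumless bld1 mutant cells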); conditions: Chlamydomonas reinhardtii gravitaxis, OD600 absorbance, 2 days; at 10 µM; stronger effect = higher value
[10] = measured here: cell density z-score
[11] = measured here: nuclear c-Myc green intensity z-score
[12] = measured here: nuclear pErk red intensity z-score, stronger effect = higher value

Sequence of Muscarinic acetylcholine receptor M4 (Homo sapiens) (P08173 whole entry, looked up): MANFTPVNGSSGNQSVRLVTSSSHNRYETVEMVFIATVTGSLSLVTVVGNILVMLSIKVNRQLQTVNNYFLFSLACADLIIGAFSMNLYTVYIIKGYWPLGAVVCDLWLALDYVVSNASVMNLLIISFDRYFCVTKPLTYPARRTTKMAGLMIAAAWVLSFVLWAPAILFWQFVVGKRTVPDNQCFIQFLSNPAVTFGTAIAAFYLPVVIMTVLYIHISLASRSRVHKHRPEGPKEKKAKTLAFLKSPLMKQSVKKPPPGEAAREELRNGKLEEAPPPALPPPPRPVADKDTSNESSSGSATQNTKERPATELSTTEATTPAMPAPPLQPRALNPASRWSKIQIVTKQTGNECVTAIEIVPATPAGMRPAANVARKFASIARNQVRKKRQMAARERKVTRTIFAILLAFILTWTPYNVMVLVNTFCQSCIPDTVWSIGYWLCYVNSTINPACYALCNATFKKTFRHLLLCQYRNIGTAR
Sequence of Dual specificity protein phosphatase 6 (Homo sapiens) (Q16828 whole entry, looked up): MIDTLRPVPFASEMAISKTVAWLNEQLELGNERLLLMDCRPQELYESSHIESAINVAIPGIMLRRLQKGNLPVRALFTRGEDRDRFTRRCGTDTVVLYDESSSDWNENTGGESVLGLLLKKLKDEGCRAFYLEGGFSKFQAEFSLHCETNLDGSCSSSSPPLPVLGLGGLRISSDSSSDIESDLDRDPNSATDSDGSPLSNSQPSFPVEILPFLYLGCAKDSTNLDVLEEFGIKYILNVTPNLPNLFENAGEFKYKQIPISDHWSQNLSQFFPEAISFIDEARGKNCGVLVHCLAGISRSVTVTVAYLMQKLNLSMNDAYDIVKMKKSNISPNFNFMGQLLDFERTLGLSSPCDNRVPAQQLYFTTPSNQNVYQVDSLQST
Sequence of Voltage-gated potassium channel subunit beta-2 (Rattus norvegicus) (P62483 whole entry, looked up): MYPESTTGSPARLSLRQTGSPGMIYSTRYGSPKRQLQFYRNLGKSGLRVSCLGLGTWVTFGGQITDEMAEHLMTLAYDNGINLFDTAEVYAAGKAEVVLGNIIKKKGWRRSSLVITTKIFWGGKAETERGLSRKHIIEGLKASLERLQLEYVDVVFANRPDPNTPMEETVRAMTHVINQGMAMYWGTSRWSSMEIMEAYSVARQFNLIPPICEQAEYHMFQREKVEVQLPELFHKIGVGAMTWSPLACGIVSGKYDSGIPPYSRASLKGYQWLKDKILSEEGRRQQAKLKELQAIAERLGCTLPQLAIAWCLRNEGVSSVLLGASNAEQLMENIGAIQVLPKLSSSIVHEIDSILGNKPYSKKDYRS

Row | SMILES | cell count [1] | inhibition [1] | inhibition [2] | nuclei count [2] [%] | z-score [3, 10] | z-score [3, 11] | z-score [3, 12] | inhibition [4] | fluorescence slope [5] | NADPH fluorescence slope [6] | fluorescence slope [7] | outcome [8] | inhibition [9]
1 | COc1ccc(C(=O)c2ccc(N3CCOCC3)cc2)c(OC)c1 | 624 | -6.6% (inactive) | -21.8% (inactive) | 99.4 | -2.58 | 0.925 | 1.09 | 5.95% (inactive) | -0.488 (inactive) | -6.2e-05 (inactive) | 0.00684 (inactive) | inactive | -11.4% (inactive)
2 | Cn1cccc1/C=N/n1cnnc1 | 561 | 0.9% (inactive) | -164% (inactive) | 130 | 0.378 | -0.4 | -0.934 | -4.59% (inactive) | -0.452 (inactive) | -0.000125 (inactive) | 0.0051 (inactive) | inactive | -1.85% (inactive)
3 | CC(NC(=O)OCc1ccccc1)C(=O)OCN1C(=O)c2ccccc2C1=O (stereo not drawn) | 519 | -9.1% (inactive) | -64.3% (inactive) | 130 | 0.544 | -1.4 | 0.638 | -3.97% (inactive) | -0.391 (inactive) | -4.8e-06 (inactive) | 0.00711 (inactive) | inactive | 28% (inactive)
4 | CN(C)CCOC(=O)Cc1ccc(Cl)cc1 | 622 | -6.2% (inactive) | -90.8% (inactive) | 83.6 | 1.56 | -0.995 | -0.341 | 12.8% (inactive) | -0.539 (inactive) | -4.8e-05 (inactive) | 0.00854 (inactive) | inactive | 35.4% (inactive)
5 | N#Cc1c2c(c(-c3ccccc3)[nH]c1=O)CCCC2 | 580 | -9.4% (inactive) | -88.6% (inactive) | 140 | -0.665 | -0.156 | -4.21 | 16.5% (inactive) | -0.377 (inactive) | -0.000105 (inactive) | 0.00448 (inactive) | inactive | -4.11% (inactive)
6 | N#Cc1c(N)n(CCOC(=O)c2ccc(Cl)cc2)c2nc3ccccc3nc12 | 617 | 22.7% (active) | -33.2% (inactive) | 95 | -0.315 | -0.666 | -0.586 | -2.47% (inactive) | -0.278 (inactive) | -7.1e-06 (inactive) | 0.00595 (inactive) | inactive | -2.92% (inactive)
7 | CC(=O)c1ccc(C#CC(C)(C)O)s1 | 496 | -2.5% (inactive) | -51.1% (inactive) | 126 | -0.749 | 0.398 | 0.00406 | -3.97% (inactive) | -0.386 (inactive) | -7.4e-05 (inactive) | 0.00521 (inactive) | inactive | -7.15% (inactive)
8 | CCOC(=O)C1CCN(c2nc3ccccc3nc2C(C#N)C(=O)OC(C)COC)CC1 (stereo not drawn) | 633 | -11.6% (inactive) | -4.7% (inactive) | 160 | 0.378 | -0.378 | -0.33 | -5.81% (inactive) | -0.488 (inactive) | -8.1e-05 (inactive) | 0.00472 (inactive) | inactive | 6.91% (inactive)
9 | COc1ccc(/C(O)=C2/C(=O)C(=O)N(CCCN(C)C)C2c2ccc(C)o2)cc1Cl (stereo not drawn) | 709 | -8.3% (inactive) | -108% (inactive) | 146 | -0.0808 | -0.238 | -0.0387 | -6.48% (inactive) | -0.48 (inactive) | -4.6e-05 (inactive) | 0.0051 (inactive) | inactive | 18.3% (inactive)
10 | Cc1ccc(-n2ncc3c(N4CCC(C(N)=O)CC4)ncnc32)c(C)c1 | 525 | -15.6% (inactive) | -31.1% (inactive) | 113 | -0.735 | 0.453 | -0.332 | 7.42% (inactive) | -0.391 (inactive) | -3.9e-05 (inactive) | 0.0065 (inactive) | inactive | 42.2% (inactive)
11 | CN=C(c1ccco1)n1c(=S)nc(-c2ccco2)n(C)c1=S | 339 | -5.2% (inactive) | -204% (inactive) | 126 | 0.329 | -0.895 | -0.461 | -2.59% (inactive) | -0.522 (inactive) | -0.000102 (inactive) | 0.00396 (inactive) | inactive | 28.5% (inactive)
12 | CCC(=O)Nc1nc(C)c(Oc2ccccc2)c(=O)[nH]1 | 696 | -5.5% (inactive) | 34.5% (inactive) | 151 | -0.359 | -0.286 | 0.522 | -9.53% (inactive) | -0.412 (inactive) | -4.2e-05 (inactive) | 0.00483 (inactive) | inactive | 2.71% (inactive)
13 | Cc1cc(N2C(=O)C(=O)/C(=C(/O)c3ccccc3)C2c2cccs2)no1 (stereo not drawn) | 668 | 0.1% (inactive) | -91.9% (inactive) | 165 | 0.267 | -0.396 | -0.163 | 6.04% (inactive) | -0.486 (inactive) | -1.4e-05 (inactive) | 0.00578 (inactive) | inactive | 24.8% (inactive)
14 | C=CCn1c(N)c(C(=O)Nc2ccccc2)c2nc3ccccc3nc21 | 628 | 9.1% (inactive) | -27.4% (inactive) | 121 | 1.06 | -1.1 | -0.334 | 9.07% (inactive) | -0.398 (inactive) | -1.8e-05 (inactive) | 0.00512 (inactive) | active; no signal in intestine only | 59.2% (active)
15 | C=CCOc1ccc(C2/C(=C(\O)c3ccc(F)cc3)C(=O)C(=O)N2CCCN(C)C)cc1 (stereo not drawn) | 672 | -13.7% (inactive) | -142% (inactive) | 172 | 1.58 | 1.06 | -0.378 | 4.25% (inactive) | -0.451 (inactive) | -4.3e-05 (inactive) | 0.00492 (inactive) | inactive | 14.7% (inactive)
16 | CCCC(=O)Nc1nn(CCC)c2nc3ccccc3cc12 | 632 | -8.1% (inactive) | 7.7% (inactive) | 142 | -0.342 | -1.58 | 0.919 | 2.71% (inactive) | -0.481 (inactive) | -6.7e-05 (inactive) | 0.00673 (inactive) | inactive | 6.78% (inactive)
17 | C=CCn1c(C2CC(=O)N(c3ccc(C)cc3)C2)nc2ccccc21 (stereo not drawn) | 591 | -13.7% (inactive) | 47.4% (inactive) | 177 | -1.26 | -0.0771 | 0.981 | -2.29% (inactive) | -0.467 (inactive) | -0.00019 (inactive) | 0.00532 (inactive) | inactive | 2% (inactive)
18 | N#Cc1nc(COc2ccccc2Cl)oc1NCc1ccc(F)cc1 | 432 | -1.7% (inactive) | -89.3% (inactive) | 182 | -1.38 | 0.104 | 0.625 | 2.71% (inactive) | -0.373 (inactive) | -3.8e-05 (inactive) | 0.00509 (inactive) | inactive | -1.44% (inactive)
19 | O=C1C(=O)N(CCCn2ccnc2)C(c2ccccn2)/C1=C(/O)c1ccccc1 (stereo not drawn) | 436 | -12.2% (inactive) | -259% (inactive) | 147 | -0.279 | -1.33 | 0.494 | 9.37% (inactive) | -0.469 (inactive) | -5.2e-05 (inactive) | 0.00446 (inactive) | inactive | 0.678% (inactive)
20 | CCCCSc1nc(O)c(C2OC(=O)c3c2ccc(OC)c3OC)c(=O)n1C (stereo not drawn) | 559 | 1.9% (inactive) | 57.7% (active) | 95.8 | -2.21 | -0.0853 | 0.751 | 9.91% (inactive) | -0.372 (inactive) | -2.3e-05 (inactive) | 0.00535 (inactive) | inactive | 32.4% (inactive)
21 | CCOc1ccc2nc(NC(NC(C)=O)(C(=O)OC)C(F)(F)F)sc2c1 (stereo not drawn) | 550 | 1.9% (inactive) | -54.7% (inactive) | 119 | -0.584 | 0.796 | 1.15 | -4.59% (inactive) | -0.459 (inactive) | -0.000128 (inactive) | 0.00553 (inactive) | inactive | 7.67% (inactive)
22 | Cc1c2c([n+]3n1CCC3)CC(C)(C)CC2=O | 617 | 10.2% (inactive) | -23.3% (inactive) | 121 | -0.832 | 1.36 | 0.404 | -7.67% (inactive) | -0.443 (inactive) | -3.2e-05 (inactive) | 0.00512 (inactive) | inactive | -11.5% (inactive)
23 | COC(=O)c1c(C)[nH]c(C(=O)OCc2ccc(F)cc2)c1C | 693 | -3.8% (inactive) | 50.5% (inactive) | 160 | -0.559 | -1.43 | -0.0192 | 7.21% (inactive) | -0.461 (inactive) | -1.9e-05 (inactive) | 0.00635 (inactive) | inactive | 80.6% (active)
24 | CCOC(=O)C1=C(C)OC(N)=C(C#N)C1c1cc2ccccc2nc1N1CCCCC1 (stereo not drawn) | 619 | -8.2% (inactive) | -33.5% (inactive) | 181 | -0.314 | 0.189 | 0.368 | -14.6% (inactive) | -0.315 (inactive) | -8.1e-06 (inactive) | 0.00507 (inactive) | inactive | 37.2% (inactive)
25 | O=C(Cc1ccc(Cl)cc1)Nc1cccc(-c2nnc(-c3ccco3)o2)c1 | 695 | -4% (inactive) | 32.2% (inactive) | 162 | 0.714 | 1.13 | -0.033 | 7.21% (inactive) | -0.476 (inactive) | -7.5e-05 (inactive) | 0.006 (inactive) | inactive | 5.58% (inactive)
26 | COc1ccc(/C(O)=C2/C(=O)C(=O)N(c3nc(C)c(C)s3)C2c2ccco2)cc1 (stereo not drawn) | 611 | -12.5% (inactive) | -52.8% (inactive) | 196 | 1.1 | -0.551 | 1.3 | 12.7% (inactive) | -0.446 (inactive) | -5.8e-05 (inactive) | 0.00557 (inactive) | inactive | 0.492% (inactive)
